Source: ChEMBL document CHEMBL1149562, “Identification and optimization of novel 1,3,4-oxadiazole EP1 receptor antagonists” (Bioorg Med Chem Lett, 2007)
pIC50, pKi: −log10 of the molar value.

Key:
[1] = target: T1, Prostaglandin E2 receptor EP1 subtype (Homo sapiens, UniProt P34995); assay: Displacement of [3H]PGE2 from human recombinant EP1 receptor expressed in CHO cell membrane; type: cell membranes; conditions: for IC50: read-out: Log IC50 (converted); for pIC50: read-out: IC50
T1 sequence (P34995 whole entry): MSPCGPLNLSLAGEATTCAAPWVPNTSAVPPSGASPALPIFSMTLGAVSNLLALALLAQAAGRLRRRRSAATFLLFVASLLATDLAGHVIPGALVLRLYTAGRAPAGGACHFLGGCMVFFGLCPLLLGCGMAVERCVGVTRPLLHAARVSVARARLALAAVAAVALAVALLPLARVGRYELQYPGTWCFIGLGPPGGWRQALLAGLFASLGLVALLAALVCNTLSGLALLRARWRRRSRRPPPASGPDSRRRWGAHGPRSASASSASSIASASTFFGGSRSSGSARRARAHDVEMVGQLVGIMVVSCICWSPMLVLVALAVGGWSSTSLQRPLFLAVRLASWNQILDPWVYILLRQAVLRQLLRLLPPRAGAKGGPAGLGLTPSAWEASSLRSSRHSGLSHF
Procedure, shortened: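 Radioligand binding using [3H]-PGE2 on membranes of CHO cells expressing recombinant human EP1 receptor; affinity expressed as pIC50. Values are means of at least three experiments.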

[2] = target: T1, Prostaglandin E2 receptor EP1 subtype; assay: Antagonist activity at human recombinant EP1 receptor expressed in CHO cells assessed as inhibition of PGE2-induced calcium mobilization by FLIPR; type: functional, cell-based
Procedure, shortened: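 Functional antagonism in CHO cells expressing recombinant human EP1 receptor; blockade of PGE2-driven intracellular Ca2+ mobilization read by FLIPR, reported as pKi. Values are means of at least three experiments, with some from two.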

Compound	IC50 [1]	pKi [2]	pIC50 [1]
Cc1ccc(S(=O)(=O)N(CC(=O)NCCc2ccc(Cl)cc2)c2ccccc2C)cc1	251 nM	–	–
CCc1ccccc1N(CC(=O)OCc1ccc(OC)cc1)S(=O)(=O)c1ccc(C)cc1	–	–	7.20
Cc1ccc(S(=O)(=O)N(Cc2nnc(Cc3c(Cl)cccc3Cl)o2)c2cccc(Cl)c2C)cc1	63.1 nM	6.30	–
Cc1ccc(S(=O)(=O)N(Cc2nnc(Cc3ccccc3F)o2)c2cccc(Cl)c2C)cc1	501 nM	6.20	–
CCc1ccccc1N(Cc1nnc(CNc2ccc(OC)cc2)o1)S(=O)(=O)c1ccc(C)cc1	501 nM	6.10	–
CCc1ccccc1N(Cc1nnc(Cc2ccc(OC)cc2)o1)S(=O)(=O)c1ccc(C)cc1	–	6.20	6.90
CCc1ccccc1N(CC(=O)NCCc1ccc(OC)c(OC)c1)S(=O)(=O)c1ccc(C)cc1	7.94 nM	–	–
Cc1ccc(S(=O)(=O)N(Cc2nnc(Cc3ccc(F)cc3)o2)c2cccc(Cl)c2C)cc1	200 nM	6.30	–
CCc1ccccc1N(CC(=O)NCc1ccc(OC)cc1)S(=O)(=O)c1ccc(C)cc1	–	–	7.60
Cc1ccc(S(=O)(=O)N(Cc2nnc(Cc3cccc(Cl)c3)o2)c2cccc(Cl)c2C)cc1	158 nM	5.70	–
COc1ccc(Cc2nnc(CN(c3cccc(C(F)(F)F)c3C)S(=O)(=O)c3ccc(C)cc3)o2)cc1	63.1 nM	6.40	–
Cc1ccc(S(=O)(=O)N(Cc2nnc(Cc3ccc(Cl)cc3Cl)o2)c2cccc(Cl)c2C)cc1	63.1 nM	6.00	–
Cc1ccc(S(=O)(=O)N(Cc2nnc(Cc3cccc(F)c3)o2)c2cccc(Cl)c2C)cc1	316 nM	6.30	–

The remaining lines, values ahead:

IC50 [1]	pKi [2]	pIC50 [1]	Compound
126 nM	7.40	–	CCOc1ccc(Cc2nnc(CN(c3ccccc3CC)S(=O)(=O)c3ccc(C)cc3)o2)cc1
3.98 nM	7.30	–	CCOc1ccc(Cc2nnc(CN(c3cccc(Cl)c3C)S(=O)(=O)c3ccc(C)cc3)o2)cc1
7.94 nM	7.40	–	COc1ccc(Cc2nnc(CN(c3cccc(Cl)c3Cl)S(=O)(=O)c3ccc(C)cc3)o2)cc1
20 nM	7.20	–	COc1ccc(Cc2nnc(CN(c3cccc(Cl)c3Cl)S(=O)(=O)c3ccc(Cl)cc3)o2)cc1
25.1 nM	6.90	–	CCc1ccccc1N(Cc1nnc(COc2ccc(OC)cc2)o1)S(=O)(=O)c1ccc(C)cc1
20 nM	7.10	–	COc1ccc(NCc2nnc(CN(c3cccc(Cl)c3C)S(=O)(=O)c3ccc(C)cc3)o2)cc1
7.94 nM	7.20	–	COc1ccc(Nc2nnc(CN(c3cccc(Cl)c3Cl)S(=O)(=O)c3ccc(C(F)(F)F)cc3)o2)cc1
2.51 nM	8.20	–	CCOc1ccc(Cc2nnc(CN(c3cccc(Cl)c3Cl)S(=O)(=O)c3ccc(C(F)(F)F)cc3)o2)cc1
398 nM	6.50	–	CCc1ccccc1N(Cc1nnc(Cc2ccc(Cl)cc2)o1)S(=O)(=O)c1ccc(C)cc1
1000 nM	6.40	–	CCc1ccccc1N(Cc1nnc(Cc2ccccc2)o1)S(=O)(=O)c1ccc(C)cc1
79.4 nM	6.40	–	Cc1ccc(S(=O)(=O)N(Cc2nnc(Cc3ccccc3Cl)o2)c2cccc(Cl)c2C)cc1
> 1000 nM	7.00	–	CCc1ccccc1N(Cc1nnc(Oc2ccc(OC)cc2)o1)S(=O)(=O)c1ccc(C)cc1
6.31 nM	7.50	–	CCOc1ccc(Cc2nnc(CN(c3cccc(Cl)c3Cl)S(=O)(=O)c3ccc(C)cc3)o2)cc1
50.1 nM	6.80	–	Cc1ccc(S(=O)(=O)N(Cc2nnc(Cc3ccc(C(F)(F)F)cc3)o2)c2cccc(Cl)c2C)cc1
39.8 nM	7.30	–	COc1ccc(Nc2nnc(CN(c3cccc(Cl)c3Cl)S(=O)(=O)c3ccc(C)cc3)o2)cc1
31.6 nM	7.10	–	COc1ccc(Nc2nnc(CN(c3cccc(Cl)c3C)S(=O)(=O)c3ccc(C)cc3)o2)cc1
6.31 nM	7.40	–	COc1ccc(Cc2nnc(CN(c3cccc(Cl)c3C)S(=O)(=O)c3ccc(C)cc3)o2)cc1
12.6 nM	7.70	–	Cc1ccc(S(=O)(=O)N(Cc2nnc(Cc3ccc(N(C)C)cc3)o2)c2cccc(Cl)c2C)cc1
